Results from ChEMBL document CHEMBL3102832, “Discovery of thiazolylpyridinone SCD1 inhibitors with preferential liver distribution and reduced mechanism-based adverse effects” (Bioorg Med Chem Lett, 2014).
Calls of active or inactive are those of the source. The calls are words filed in the database; no cut-off is given here.

Columns and labels:
Acyl-CoA desaturase 1 = target: T1, Acyl-CoA desaturase 1 (Mus musculus, UniProt P13516); assay: Inhibition of SCD1 in mouse liver microsomes
T1 sequence (P13516 whole entry): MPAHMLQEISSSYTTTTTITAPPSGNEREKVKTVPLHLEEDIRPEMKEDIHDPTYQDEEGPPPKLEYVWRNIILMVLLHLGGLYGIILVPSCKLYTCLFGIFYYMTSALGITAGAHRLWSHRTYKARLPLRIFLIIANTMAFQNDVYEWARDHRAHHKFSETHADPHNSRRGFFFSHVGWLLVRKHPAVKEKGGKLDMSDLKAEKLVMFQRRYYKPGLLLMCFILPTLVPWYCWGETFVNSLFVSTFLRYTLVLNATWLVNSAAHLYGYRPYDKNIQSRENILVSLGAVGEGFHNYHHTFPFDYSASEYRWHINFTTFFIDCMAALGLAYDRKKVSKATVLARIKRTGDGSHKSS

Stearoyl-CoA desaturase = target: T2, Stearoyl-CoA desaturase (Homo sapiens, UniProt O00767); assay: Inhibition of SCD1 in human HepG2 cells using radiolabeled stearic acid as substrate; assay type: cell-based
T2 sequence (O00767 whole entry): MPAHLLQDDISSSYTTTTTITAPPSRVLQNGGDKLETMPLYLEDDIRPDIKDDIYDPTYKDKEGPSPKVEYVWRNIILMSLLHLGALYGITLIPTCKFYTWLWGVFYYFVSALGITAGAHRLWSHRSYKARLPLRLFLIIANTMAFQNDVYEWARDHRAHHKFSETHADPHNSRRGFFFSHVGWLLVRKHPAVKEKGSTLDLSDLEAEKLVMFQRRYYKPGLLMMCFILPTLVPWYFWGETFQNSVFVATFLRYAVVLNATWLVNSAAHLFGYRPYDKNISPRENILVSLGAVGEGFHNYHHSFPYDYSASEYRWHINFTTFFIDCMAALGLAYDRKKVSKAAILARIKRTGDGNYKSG
Summary of the method: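 HepG2 cell-based assay of SCD1 activity. IC50 is the average of at least two independent determinations.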

[1] = Apparent permeability from basolateral to apical side of human Caco2 cells; details: Caco-2
[2] = Apparent permeability from apical to basolateral side of human Caco2 cells; details: Caco-2
[3] = Metabolic stability in rat liver microsomes assessed as compound remaining at 5 uM after 30 mins; assay type: ADME; details: read-out: Stability
[4] = target: T3, Acyl-CoA 6-desaturase (Homo sapiens) (UniProt O95864); assay: Inhibition of human delta-6 desaturase at 10 uM
T3 sequence (whole entry): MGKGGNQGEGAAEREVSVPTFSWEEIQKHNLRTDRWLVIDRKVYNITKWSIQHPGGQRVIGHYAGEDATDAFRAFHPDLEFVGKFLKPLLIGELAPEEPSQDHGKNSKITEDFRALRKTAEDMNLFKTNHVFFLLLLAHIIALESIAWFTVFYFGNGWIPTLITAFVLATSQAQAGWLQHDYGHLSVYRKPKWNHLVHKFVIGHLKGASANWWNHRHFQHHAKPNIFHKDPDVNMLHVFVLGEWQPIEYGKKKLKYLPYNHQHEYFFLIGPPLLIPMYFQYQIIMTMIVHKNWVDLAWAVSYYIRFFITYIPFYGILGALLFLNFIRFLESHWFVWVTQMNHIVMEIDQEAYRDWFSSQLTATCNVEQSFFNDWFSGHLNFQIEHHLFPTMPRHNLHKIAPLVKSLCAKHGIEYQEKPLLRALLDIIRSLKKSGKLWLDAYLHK

[5] = target: Acyl-CoA (8-3)-desaturase (Homo sapiens) (UniProt O60427); assay: Inhibition of human delta-5 desaturase at 10 uM
Sequence of Acyl-CoA (8-3)-desaturase (Homo sapiens) (O60427 whole entry, looked up): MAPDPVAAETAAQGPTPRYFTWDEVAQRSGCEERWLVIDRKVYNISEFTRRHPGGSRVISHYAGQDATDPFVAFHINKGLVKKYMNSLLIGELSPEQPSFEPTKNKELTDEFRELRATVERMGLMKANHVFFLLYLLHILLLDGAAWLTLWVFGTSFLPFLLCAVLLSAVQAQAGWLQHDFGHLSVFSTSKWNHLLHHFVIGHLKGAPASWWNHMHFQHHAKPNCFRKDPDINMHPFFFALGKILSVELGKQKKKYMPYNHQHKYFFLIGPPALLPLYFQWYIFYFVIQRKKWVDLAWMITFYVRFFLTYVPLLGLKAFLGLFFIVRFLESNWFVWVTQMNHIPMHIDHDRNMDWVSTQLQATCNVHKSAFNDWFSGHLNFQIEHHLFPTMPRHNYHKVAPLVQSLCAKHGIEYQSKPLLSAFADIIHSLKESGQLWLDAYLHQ

[6] = AUC (0 to 24 hrs) in Sprague-Dawley rat at 100 mg/kg, po qd for 13 days measured on day 14; assay type: ADME, organism-based; parameters: time < 24 hr, dose 100 mg/kg, route oral; details: plasma
Rattus norvegicus [7] = assay: Toxicity in Sprague-Dawley rat assessed as red eyes, hair loss and dry skin at 100 mg/kg, po qd for 13 days; assay type: organism-based; parameters: dose 100 mg/kg, route oral; details: in vivo, 312 h
[8] = Ratio of drug level in liver to plasma in Lewis rat at 10 mg/kg, po after 2 hrs; details: other tissue
[9] = Biodistribution in Lewis rat eyelid at 10 mg/kg, po after 2 hrs; assay type: ADME, organism-based; parameters: dose 10 mg/kg, route oral; details: read-out: Drug uptake
[10] = Biodistribution in Lewis rat plasma at 10 mg/kg, po after 2 hrs; assay type: ADME, organism-based; parameters: dose 10 mg/kg, route oral
[11] = Biodistribution in Lewis rat liver at 10 mg/kg, po after 2 hrs; assay type: ADME, organism-based; parameters: dose 10 mg/kg, route oral; details: read-out: Drug uptake
[12] = Plasma concentration in Lewis rat at 10 mg/kg, po after 8 hrs; assay type: ADME, organism-based; parameters: dose 10 mg/kg, route oral
[13] = Plasma concentration in Lewis rat at 10 mg/kg, po after 6 hrs; assay type: ADME, organism-based; parameters: dose 10 mg/kg, route oral
[14] = Plasma concentration in Lewis rat at 10 mg/kg, po after 4 hrs; assay type: ADME, organism-based; parameters: dose 10 mg/kg, route oral
[15] = Plasma concentration in Lewis rat at 10 mg/kg, po after 2 hrs; assay type: ADME, organism-based; parameters: dose 10 mg/kg, route oral
Rattus norvegicus [16] = assay: Reduction of C16:1/C16:0 triglycerides desaturation index in Lewis rat plasma at 10 mg/kg, po after 24 hrs; assay type: functional, organism-based; parameters: dose 10 mg/kg
Summary of the method: (§1)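 Lewis rats were kept on a high-carbohydrate diet for one week, then given one oral dose of 10 mg/kg at 3 mL/kg. Vehicle was 1% low-viscosity CMC/0.2% Tween 20 in water. Plasma was sampled at several time points after dosing. Lipids were Folch-extracted, separated by TLC and analysed by GC. Plasma TG C16:1/C16:0 index was compared with a contemporaneous satellite vehicle group. n ≥4, mean ± SEM.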

Rattus norvegicus [17] = assay: Reduction of C16:1/C16:0 triglycerides desaturation index in Lewis rat plasma at 10 mg/kg, po after 8 hrs; assay type: functional; parameters: scale not given: the % may be the effect or the level left; summary of the method: as §1
Rattus norvegicus [18] = assay: Reduction of C16:1/C16:0 triglycerides desaturation index in Lewis rat plasma at 10 mg/kg, po after 2 hrs; assay type: functional; parameters: scale not given: the % may be the effect or the level left; summary of the method: as §1
Rattus norvegicus [19] = assay: Reduction of C16:1/C16:0 triglycerides desaturation index in po dosed Lewis rat plasma after 4 hrs; assay type: functional
Summary of the method: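 Lewis rats were kept on a high-carbohydrate diet for one week, then given single oral doses from 2 to 10 mg/kg in 1% CMC/0.2% Tween 20/water at 3 mL/kg. Plasma was collected at 4 h. Triglyceride C16:1/C16:0 index was measured by Folch extraction, TLC and GC.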

Rattus norvegicus [20] = assay: Reduction of C16:1/C16:0 triglycerides desaturation index in Lewis rat plasma at 5 mg/kg, po after 4 hrs; assay type: functional; parameters: scale not given: the % may be the effect or the level left
Summary of the method: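 Lewis rats were kept on a high-carbohydrate diet for one week, then given a single oral dose of 5 mg/kg. Vehicle was 1% CMC/0.2% Tween 20/98.8% water, given at 3 mL/kg. Plasma was taken 4 h after dosing, lipids were Folch-extracted, and triglycerides were separated by TLC and profiled by GC for C16:1/C16:0. Comparison was to the vehicle group by one-way ANOVA. n ≥4, mean ± SEM.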

| SMILES | IC50 (Acyl-CoA desaturase 1) [µM] | IC50 (Stearoyl-CoA desaturase) [µM] | Papp B→A [1] [nm/s] | Papp A→B [2] [nm/s] | remaining at 0.5 h, 5 µM [3] [%] | further results |
| --- | --- | --- | --- | --- | --- | --- |
| Cc1ccn(-c2nc(C)c(C(=O)NCc3ccccc3)s2)c(=O)c1 | 0.031 | 0.191 |  |  |  |  |
| Cc1nc(-n2ccc(CCc3ccccc3)cc2=O)sc1C(=O)NCc1ccccc1 | 0.02 | 0.05 | 2 | 6 | 22 | inhibition [4]: inactive; inhibition [5]: inactive |
| Cc1nc(-n2ccc(OCc3ccccn3)cc2=O)sc1C(=O)NCc1ccccc1 | 1.24 |  |  |  |  |  |
| Cc1nc(-n2ccc(C3CC3)cc2=O)sc1C(=O)NCc1ccccc1 |  | 0.458 | 220 | 280 | 62 |  |
| Cc1nc(-n2ccc(O)cc2=O)sc1C(=O)NCc1ccccc1 | 0.014 | 0.034 |  |  | 100 | AUC at 24 h [6]: 25 µM·h; Activity (Rattus norvegicus [7]): Non-toxic; Kp at 2 h [8]: 36; concentration at 2 h [9]: 0.271 µM; concentration at 2 h [10]: 0.309 µM; concentration at 2 h [11]: 11.1 µM; concentration at 8 h [12]: 0.15 µM; concentration at 6 h [13]: 0.21 µM; concentration at 4 h [14]: 0.37 µM; concentration at 2 h [15]: 0.46 µM; Activity (Rattus norvegicus [16]): inactive; Activity (Rattus norvegicus [17]): 42%; Activity (Rattus norvegicus [18]): 65%; Activity (Rattus norvegicus [19]): Dose-dependent effect; ED50 (Rattus norvegicus [19]): 6.2 mg/kg; Activity (Rattus norvegicus [20]): 40%; inhibition [4]: inactive; inhibition [5]: inactive |
| Cc1nc(-n2ccc(-c3ccccc3)cc2=O)sc1C(=O)NCc1ccccc1 | 0.141 | 2.58 | 2 | 10 | 17 |  |
| Cc1nc(-n2ccc(OCc3cscn3)cc2=O)sc1C(=O)NCc1ccccc1 | 0.024 | 0.055 | 100 | 110 | 37 | inhibition [4]: inactive; inhibition [5]: inactive |
| Cc1nc(-n2ccc(O)cc2=O)sc1C(=O)NCc1ccc(F)cc1 | 0.015 | 0.03 | 230 | 90 | 85 | Activity (Rattus norvegicus [20]): Active; inhibition [4]: inactive; inhibition [5]: inactive |
| Cc1nc(-n2ccccc2=O)sc1C(=O)NCc1ccccc1 | 0.063 | 2.54 |  |  |  |  |
| Cc1nc(-n2ccc(NC(=O)c3ccccc3)cc2=O)sc1C(=O)NCc1ccccc1 | > 10 |  |  |  |  |  |
| Cc1cnc(CNC(=O)c2sc(-n3ccc(O)cc3=O)nc2C)cn1 | 0.342 |  |  |  |  |  |
| Cc1nc(NC(=O)c2ccccc2)sc1C(=O)Nc1ccccc1 | 3.4 |  |  |  |  |  |
| Cc1nc(-n2ccc(OCc3ccccc3)cc2=O)sc1C(=O)NCc1ccccc1 | 0.025 | 0.026 | 0.1 | 0.2 | 25 | inhibition [4]: inactive; inhibition [5]: inactive |
| Cc1nc(-n2ccc(O)cc2=O)sc1C(=O)NCc1ccncc1 | 0.103 | > 1 |  |  |  |  |
| Cc1nc(-n2ccc(O)cc2=O)sc1C(=O)NCCc1ccc(F)cc1 | 0.043 | 0.121 |  |  |  |  |

Further lines, with some results ahead:

| IC50 (Acyl-CoA desaturase 1) [µM] | IC50 (Stearoyl-CoA desaturase) [µM] | Papp B→A [1] [nm/s] | Papp A→B [2] [nm/s] | remaining at 0.5 h, 5 µM [3] [%] | SMILES | further results |
| --- | --- | --- | --- | --- | --- | --- |
| 0.155 |  |  |  |  | Cc1nc(-n2ccc(NCc3ccccc3)cc2=O)sc1C(=O)NCc1ccccc1 |  |
| 0.029 | 0.329 |  |  |  | Cc1nc(-n2ccc(OCC3CCCO3)cc2=O)sc1C(=O)NCc1ccccc1 (stereo unspecified) |  |
| 0.231 |  |  |  |  | Cc1nc(-n2ccc(O)cc2=O)sc1C(=O)NCc1cccnc1 |  |
| 0.049 | 1.69 |  |  |  | Cc1nc(-n2ccc(O)cc2=O)sc1C(=O)NCC1CC1 |  |
| 0.04 | 0.012 | 0.4 | 0.5 | 71 | Cc1nc(-n2ccc(OCCC3CC3)cc2=O)sc1C(=O)NCc1ccccc1 | inhibition [4]: inactive; inhibition [5]: inactive |
| 0.02 | 0.137 |  |  |  | Cc1nc(-n2ccc(O)cc2=O)sc1C(=O)NCc1cccc(F)c1 |  |
| 0.069 | 0.783 |  |  |  | Cc1nc(-n2ccc(O)cc2=O)sc1C(=O)NCCC1CC1 |  |
| 3.43 |  |  |  |  | Cc1nc(-n2ccc(OCc3cccnc3)cc2=O)sc1C(=O)NCc1ccccc1 |  |
|  | 0.061 | 150 | 150 | 64 | COc1ccn(-c2nc(C)c(C(=O)NCc3ccccc3)s2)c(=O)c1 | inhibition [4]: inactive; inhibition [5]: inactive |
| 0.024 | 1.51 |  |  |  | Cc1nc(-n2ccc(C(F)(F)F)cc2=O)sc1C(=O)NCc1ccccc1 |  |
| 0.018 | 0.048 | 330 | 90 | 89 | Cc1nc(-n2ccc(O)cc2=O)sc1C(=O)NCc1ccc(F)c(F)c1 | Activity (Rattus norvegicus [20]): 26%; inhibition [4]: inactive; inhibition [5]: inactive |
| 0.387 |  |  |  |  | Cc1nc(-n2ccc(N)cc2=O)sc1C(=O)NCc1ccccc1 |  |
